From ChEMBL document CHEMBL1138529, “Efficacy, pharmacokinetics, and metabolism of tetrahydroquinoline inhibitors of Plasmodium falciparum protein farnesyltransferase” (Antimicrob Agents Chemother, 2007)

What was measured:
[1] = Permeability from apical to basolateral side in human Caco-2 cells; format: ADME, cell-based; conditions: read-out: permeability
[2] = Inhibition of Plasmodium falciparum protein farnesyltransferase by SPA method
Plasmodium falciparum = experiment: Antiplasmodial activity against Plasmodium falciparum by [3H]hypoxanthine uptake; format: functional; conditions: read-out: ED50 (the source's name)
In short: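 Asynchronous P. falciparum (3D7 or K1) in RPMI 1640 with 20% heat-inactivated human A+ plasma, 0.5% parasitemia and 0.5% hematocrit; compound serially diluted, top final 5 μM, 48 h at 37°C under 5% CO2/5% O2/90% N2, then [8-3H]hypoxanthine 0.3 μCi added for 24 h.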

Mus musculus [3] = experiment: Toxicity in BALB/c mouse at 50 mg/kg, po; format: organism-based; design: dose 50 mg/kg, route oral; conditions: in vivo
Rattus norvegicus = experiment: Toxicity in Sprague-Dawley rat at 50 mg/kg, po; format: organism-based; design: dose 50 mg/kg, route oral; conditions: in vivo
In short: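 Female Sprague-Dawley rats, 10-12 weeks, three per group. 50 mg/kg oral gavage in 3% EtOH-7% Tween 80-90% normal saline. Saphenous vein plasma sampled over time, and animals observed for adverse reactions.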

[4] = Permeability from basolateral to apical side in human Caco-2 cells; format: ADME, cell-based; conditions: read-out: permeability
In short: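 Caco-2 clone TC7 grown on laminin-coated porous inserts and used 19-21 days after seeding; integrity checked by TEER and [3H]mannitol flux. Monolayers equilibrated 30 min at 37°C in HBSS/5 mM HEPES pH 7.4. Compound at 50 μM final added to basolateral donor side. Apical receiver sampled at 60 min, 37°C with shaking; LC/MS; Papp calculated from 60-min concentrations.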

Mus musculus [5] = experiment: Plasma concentration in BALB/c mouse at 50 mg/kg, po; format: ADME, organism-based; design: dose 50 mg/kg, route oral; conditions: in vivo
In short: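 Female BALB/c mice, 8-10 weeks, three per group. Single 50 mg/kg oral gavage in 3% EtOH-7% Tween 80-90% normal saline. Plasma collected by tail bleed at set times, frozen at −20°C, acetonitrile-extracted with internal standard, quantified by LC/MS.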

Row | Papp A→B [1] | IC50 [2] | EC50 (Plasmodium falciparum) | Papp B→A [4] | concentration (Mus musculus [5]) | Compound | Activity (Mus musculus [3]) | Activity (Rattus norvegicus)
1 | 0.5 ×10⁻⁶ cm/s | 0.6 nM | 18 nM | – | – | Cn1cncc1CN1CC(N(CC2CCN(C(=O)C3CC3)CC2)S(=O)(=O)c2ccccn2)Cc2cc(C#N)ccc21 (stereo unspecified) | Non-toxic | Non-toxic
2 | 0.1 ×10⁻⁶ cm/s | – | – | 41.9 ×10⁻⁶ cm/s | – | CC[C@]1(O)C[C@@H]2CN(CCc3c([nH]c4ccccc34)[C@@](C(=O)OC)(c3cc4c(cc3OC)N(C)[C@H]3[C@@](O)(C(=O)OC)[C@H](OC(C)=O)[C@]5(CC)C=CCN6CC[C@]43[C@@H]65)C2)C1 [VINBLASTINE] | – | –
3 | 0.5 ×10⁻⁶ cm/s | 0.6 nM | 18 nM | – | – | Cn1cncc1CN1CC(N(CC2CCN(C(=O)CC(F)(F)F)CC2)S(=O)(=O)c2ccccn2)Cc2cc(C#N)ccc21 (stereo unspecified) | Non-toxic | Non-toxic
4 | – | 10 nM | 2.7 nM | – | – | Cn1cncc1CN1CC(N(CC(=O)NC(C)(C)C)S(=O)(=O)c2cccnc2)Cc2cc(C#N)ccc21 (stereo unspecified) | – | –
5 | 0.6 ×10⁻⁶ cm/s | 0.8 nM | 13 nM | – | – | Cn1cncc1CN1CC(N(CC2CCN(C(=O)N3CCCC3)CC2)S(=O)(=O)c2ccccn2)Cc2cc(C#N)ccc21 (stereo unspecified) | Non-toxic | Non-toxic
6 | 0.2 ×10⁻⁶ cm/s | – | – | 50.1 ×10⁻⁶ cm/s | 0.15 µM | Cn1cncc1CN1CC(N(Cc2ccc(S(C)(=O)=O)cc2)S(=O)(=O)c2ccccn2)Cc2cc(C#N)ccc21 (stereo unspecified) | Non-toxic | –
7 | 0.6 ×10⁻⁶ cm/s | 0.8 nM | 13 nM | – | – | Cn1cncc1CN1CC(N(CC2CCN(C(=O)N3CCCCC3)CC2)S(=O)(=O)c2ccccn2)Cc2cc(C#N)ccc21 (stereo unspecified) | Non-toxic | Non-toxic
8 | 0.1 ×10⁻⁶ cm/s | 0.5 nM | 62 nM | – | – | Cn1cncc1CN1CC(N(CC2CCN(S(C)(=O)=O)CC2)S(=O)(=O)c2ccccn2)Cc2cc(C#N)ccc21 (stereo unspecified) | Non-toxic | Non-toxic
9 | 0.5 ×10⁻⁶ cm/s | 0.6 nM | 18 nM | – | – | Cn1cncc1CN1CC(N(CC2CCN(C(=O)c3cccs3)CC2)S(=O)(=O)c2ccccn2)Cc2cc(C#N)ccc21 (stereo unspecified) | Non-toxic | Non-toxic
10 | 0.6 ×10⁻⁶ cm/s | 0.8 nM | 13 nM | – | – | Cn1cncc1CN1CC(N(CC2CCN(C(=O)Nc3ccc(Br)cc3)CC2)S(=O)(=O)c2ccccn2)Cc2cc(C#N)ccc21 (stereo unspecified) | Non-toxic | Non-toxic
11 | 0.5 ×10⁻⁶ cm/s | 0.6 nM | 17 nM | – | – | CCCC(=O)N1CCC(CN(C2Cc3cc(C#N)ccc3N(Cc3cncn3C)C2)S(=O)(=O)c2ccccn2)CC1 (stereo unspecified) | Non-toxic | Non-toxic
12 | 0.5 ×10⁻⁶ cm/s | 0.6 nM | 15 nM | – | – | Cn1cncc1CN1CC(N(CC2CCN(C(=O)C(C)(C)C)CC2)S(=O)(=O)c2ccccn2)Cc2cc(C#N)ccc21 (stereo unspecified) | Non-toxic | Non-toxic
13 | 0.6 ×10⁻⁶ cm/s | 0.8 nM | 13 nM | – | – | Cn1cncc1CN1CC(N(CC2CCN(C(=O)NC(C)(C)C)CC2)S(=O)(=O)c2ccccn2)Cc2cc(C#N)ccc21 (stereo unspecified) | Non-toxic | Non-toxic
14 | 0.5 ×10⁻⁶ cm/s | 0.6 nM | 18 nM | – | – | Cn1cncc1CN1CC(N(CC2CCN(C(=O)c3ccc(Cl)cc3)CC2)S(=O)(=O)c2ccccn2)Cc2cc(C#N)ccc21 (stereo unspecified) | Non-toxic | Non-toxic
15 | 0.5 ×10⁻⁶ cm/s | 0.6 nM | 18 nM | – | – | Cn1cncc1CN1CC(N(CC2CCN(C(=O)c3ccccc3)CC2)S(=O)(=O)c2ccccn2)Cc2cc(C#N)ccc21 (stereo unspecified) | Non-toxic | Non-toxic
16 | 0.5 ×10⁻⁶ cm/s | 0.6 nM | 18 nM | – | – | Cn1cncc1CN1CC(N(CC2CCN(C(=O)C3CCCC3)CC2)S(=O)(=O)c2ccccn2)Cc2cc(C#N)ccc21 (stereo unspecified) | Non-toxic | Non-toxic
17 | 0.1 ×10⁻⁶ cm/s | 0.5 nM | 62 nM | – | – | Cn1cncc1CN1CC(N(CC2CCN(S(=O)(=O)c3ccccc3)CC2)S(=O)(=O)c2ccccn2)Cc2cc(C#N)ccc21 (stereo unspecified) | Non-toxic | Non-toxic
18 | 2.3 ×10⁻⁶ cm/s | – | – | 12.1 ×10⁻⁶ cm/s | 9.8 µM | Cn1cncc1CN1CC(N(Cc2cccc(-n3cccc3)c2)S(=O)(=O)c2ccccn2)Cc2cc(C#N)ccc21 (stereo unspecified) | Non-toxic | –
19 | 0.1 ×10⁻⁶ cm/s | 0.5 nM | 62 nM | – | – | CC(C)S(=O)(=O)N1CCC(CN(C2Cc3cc(C#N)ccc3N(Cc3cncn3C)C2)S(=O)(=O)c2ccccn2)CC1 (stereo unspecified) | Non-toxic | Non-toxic

Row | Papp A→B [1] | IC50 [2] | EC50 (Plasmodium falciparum) | Papp B→A [4] | concentration (Mus musculus [5]) | Compound | Activity (Mus musculus [3]) | Activity (Rattus norvegicus)
20 | 0.1 ×10⁻⁶ cm/s | 0.5 nM | 62 nM | – | – | CCS(=O)(=O)N1CCC(CN(C2Cc3cc(C#N)ccc3N(Cc3cncn3C)C2)S(=O)(=O)c2ccccn2)CC1 (stereo unspecified) | Non-toxic | Non-toxic
21 | – | 1 nM | 85 nM | – | – | Cn1cncc1CN1CC(N(CC(=O)NC(C)(C)C)S(=O)(=O)c2ccccn2)Cc2cc(C#N)ccc21 (stereo unspecified) | – | –
22 | 0.2 ×10⁻⁶ cm/s | – | – | 52.1 ×10⁻⁶ cm/s | 1.1 µM | Cn1cnc(S(=O)(=O)N(Cc2cccc(-n3cccc3)c2)C2Cc3cc(C#N)ccc3N(Cc3cncn3C)C2)c1 (stereo unspecified) | Non-toxic | –
23 | 0.5 ×10⁻⁶ cm/s | 0.6 nM | 18 nM | – | – | Cn1cncc1CN1CC(N(CC2CCN(C(=O)CNC(=O)OC(C)(C)C)CC2)S(=O)(=O)c2ccccn2)Cc2cc(C#N)ccc21 (stereo unspecified) | Non-toxic | Non-toxic
24 | 8 ×10⁻⁶ cm/s | – | – | 67.1 ×10⁻⁶ cm/s | 15 µM | Cc1noc(C)c1CN(C1Cc2cc(C#N)ccc2N(Cc2cncn2C)C1)S(=O)(=O)c1ccccn1 (stereo unspecified) | Non-toxic | –
25 | – | > 50 nM | > 5 nM | – | – | Cn1cncc1CN1CC(N(CC(=O)NC(C)(C)C)S(=O)(=O)c2ccncc2)Cc2cc(C#N)ccc21 (stereo unspecified) | – | –
26 | 0.5 ×10⁻⁶ cm/s | 0.6 nM | 13 nM | – | – | CCC(=O)N1CCC(CN(C2Cc3cc(C#N)ccc3N(Cc3cncn3C)C2)S(=O)(=O)c2ccccn2)CC1 (stereo unspecified) | Non-toxic | Non-toxic
27 | 0.1 ×10⁻⁶ cm/s | 0.5 nM | 62 nM | – | – | Cn1cnc(S(=O)(=O)N2CCC(CN(C3Cc4cc(C#N)ccc4N(Cc4cncn4C)C3)S(=O)(=O)c3ccccn3)CC2)c1 (stereo unspecified) | Non-toxic | Non-toxic
28 | 0.6 ×10⁻⁶ cm/s | 0.8 nM | 13 nM | – | – | CC(C)NC(=O)N1CCC(CN(C2Cc3cc(C#N)ccc3N(Cc3cncn3C)C2)S(=O)(=O)c2ccccn2)CC1 (stereo unspecified) | Non-toxic | Non-toxic
29 | 0.6 ×10⁻⁶ cm/s | 0.8 nM | 13 nM | – | – | CN(C)C(=O)N1CCC(CN(C2Cc3cc(C#N)ccc3N(Cc3cncn3C)C2)S(=O)(=O)c2ccccn2)CC1 (stereo unspecified) | Non-toxic | Non-toxic
30 | 0.5 ×10⁻⁶ cm/s | 0.6 nM | 16 nM | – | – | Cn1cncc1CN1CC(N(CC2CCN(C(=O)CC(C)(C)C)CC2)S(=O)(=O)c2ccccn2)Cc2cc(C#N)ccc21 (stereo unspecified) | Non-toxic | Non-toxic
31 | 0.6 ×10⁻⁶ cm/s | 0.8 nM | 13 nM | – | – | CCNC(=O)N1CCC(CN(C2Cc3cc(C#N)ccc3N(Cc3cncn3C)C2)S(=O)(=O)c2ccccn2)CC1 (stereo unspecified) | Non-toxic | Non-toxic
32 | 28.9 ×10⁻⁶ cm/s | – | – | 83.4 ×10⁻⁶ cm/s | – | CC(C)NCC(O)COc1cccc2ccccc12 (stereo unspecified) [PROPRANOLOL] | – | –
33 | 0.5 ×10⁻⁶ cm/s | 0.6 nM | 18 nM | – | – | Cn1cncc1CN1CC(N(CC2CCN(C(=O)c3ccco3)CC2)S(=O)(=O)c2ccccn2)Cc2cc(C#N)ccc21 (stereo unspecified) | Non-toxic | Non-toxic
34 | 0.5 ×10⁻⁶ cm/s | 0.6 nM | 18 nM | – | – | C=C(C)C(=O)N1CCC(CN(C2Cc3cc(C#N)ccc3N(Cc3cncn3C)C2)S(=O)(=O)c2ccccn2)CC1 (stereo unspecified) | Non-toxic | Non-toxic
35 | 0.5 ×10⁻⁶ cm/s | 0.6 nM | 12 nM | – | – | CC(=O)N1CCC(CN(C2Cc3cc(C#N)ccc3N(Cc3cncn3C)C2)S(=O)(=O)c2ccccn2)CC1 (stereo unspecified) | Non-toxic | Non-toxic
36 | 1.6 ×10⁻⁶ cm/s | – | – | 73.3 ×10⁻⁶ cm/s | 5.7 µM | Cn1cncc1CN1CC(N(Cc2ccccn2)S(=O)(=O)c2ccccn2)Cc2cc(C#N)ccc21 (stereo unspecified) | Non-toxic | –
37 | 0.3 ×10⁻⁶ cm/s | – | – | 53 ×10⁻⁶ cm/s | 0.8 µM | Cn1cnc(S(=O)(=O)N(CCn2cccc2)C2Cc3cc(C#N)ccc3N(Cc3cncn3C)C2)c1 (stereo unspecified) | Non-toxic | –
38 | 0.5 ×10⁻⁶ cm/s | 0.6 nM | 14 nM | – | – | CC(C)C(=O)N1CCC(CN(C2Cc3cc(C#N)ccc3N(Cc3cncn3C)C2)S(=O)(=O)c2ccccn2)CC1 (stereo unspecified) | Non-toxic | Non-toxic

Row | Compound | Papp A→B [1] | IC50 [2] | EC50 (Plasmodium falciparum) | Papp B→A [4] | concentration (Mus musculus [5]) | Activity (Mus musculus [3]) | Activity (Rattus norvegicus)
39 | CNC(=C[N+](=O)[O-])NCCSCc1ccc(CN(C)C)o1 [RANITIDINE] | 0.3 ×10⁻⁶ cm/s | – | – | 5.6 ×10⁻⁶ cm/s | – | – | –
